Sampled rows, rich in hits. Any-hit rate of the full collection: about 3.4%.
TAAR1 agonist: agonists of human TAAR1; CHO RD-HGA16 TAAR1, Fluo-8 calcium fluorescence; vehicle wells 0%, saturating PEA agonist 100%; activation, % at 3 µM; 360,000 compounds, 0.99% hits; AID 624467;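 active = activation above the mean activation of all test compounds in the run plus 3 SD, cut at about 38% in these data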
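Assay system: CHO-derived RD-HGA16 cells with stable Gα16 and human TAAR1; timing: 17-24 h seeding, 75 min 37 °C dye, 30 min RT; read-out: % activation from peak over basal fluorescence ratio, DMSO-to-PEA scaled; measured by: kinetic Fluo-8 calcium fluorescence; benchmarks: low control DMSO, high control PEA (EC100); doses: 3 µM single concentration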
GPR7 antag: antagonists of human GPR7 (neuropeptides B/W receptor 1); P48145; GPR7-expressing cells, fluorescence antagonist assay; inhibition, % at 4.4 µM; 290,000 compounds, 1.1% hits; AID 1861; in the data active = inhibition above about 16%, passing the limit was not always enough;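 also: cells stimulated with the agonist NPW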
Target sequence (P48145 whole entry, looked up): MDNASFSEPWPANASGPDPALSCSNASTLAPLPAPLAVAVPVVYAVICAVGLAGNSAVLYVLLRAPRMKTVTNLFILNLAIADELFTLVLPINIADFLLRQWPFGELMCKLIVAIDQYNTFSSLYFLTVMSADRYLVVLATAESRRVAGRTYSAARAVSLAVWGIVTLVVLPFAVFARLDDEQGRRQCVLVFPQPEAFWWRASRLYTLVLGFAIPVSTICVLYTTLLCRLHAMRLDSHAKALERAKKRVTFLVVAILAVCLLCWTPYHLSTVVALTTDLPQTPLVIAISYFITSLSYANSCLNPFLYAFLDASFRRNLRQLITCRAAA
TAAR1 antag: antagonists of human TAAR1; AID 624466; inhibition, % at 3 µM; CHO RD-HGA16 TAAR1, Fluo-8 calcium fluorescence, antagonist; Q96RJ0; 360,000 compounds, 1.5% hits;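 active = inhibition above a per-plate cutoff, the mean inhibition of test compounds on that plate plus 3 SD, cut at about 49% in these data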
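Test system – hTAAR1-expressing CHO RD-HGA16 cells, Gα16-coupled · Also added – β-PEA at EC80 concentration, post-compound challenge · Compound – 3 µM, single point · Incubation – dye loading 75 min at 37 °C, then 30 min room temperature · Measured by – Fluo-8 intracellular calcium dye fluorescence, real-time kinetic reads · Benchmarks – vehicle and agonist controls · Replicates – singlicate, one well per test compound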
LANA-H2A inh: blocks KSHV LANA binding to histone H2A/H2B; Q9QR71; cell-free LANA-H2A/H2B peptide, fluorescence polarization; inhibition, % (test concentration not listed); 320,000 compounds, 0.6% hits; AID 2629; in the data active = inhibition mostly above about 10%, no sharp cut-off; inactive = mostly below about 6.7%
TRPN1 ag: agonists of zebrafish TRPN1 channel; activation, % at 3 µM; 220,000 compounds, 0.18% hits; AID 1424; HEK293 zebrafish TRPN1-YFP, Fluo-8 calcium fluorescence; 100% = response to 87 µM carbachol;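 active = activation above its plate's cutoff, the mean activation of test wells on that plate plus 3 SD, cut at about 19% in these data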
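System: zebrafish TRPN1-YFP in HEK293 cells / Dosing: 3 µM single point / Timing: dye loading 1 h at 37 °C, then 30 min room temperature / Signal: Fluo-8 calcium fluorescence, excitation 470-495 nm, emission 515-575 nm / Read-out basis: percent activation from peak over basal fluorescence ratio, control-normalized / Control set: high carbachol 87 µM, low DMSO alone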
TRPML3 agonist: agonists of human TRPML3 channel | AID 1448 | HEK293 TRPML3-YFP, Fluo-8 calcium fluorescence; 100% = the carbachol control signal | 220,000 compounds, 0.29% hits | activation, % at 3 µM | Q8TDD5;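 active = activation above its plate's cutoff, the mean activation of the plate's test wells plus 3 SD, cut at about 12% in these data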
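system = HEK293 cells stably carrying human TRPML3-YFP | doses = one concentration, 3 µM nominal, 0.3% DMSO | timing = dye loading 1 h 37 °C then 30 min ambient, 125 s read | detection = Fluo-8 calcium dye fluorescence, ex 470-495, em 515-575 nm | benchmarks = high control carbachol 87 µM, low control DMSO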
TAAR1 ag conf: human TAAR1 agonism, confirmed. shares compounds with TAAR1 agonist. CHO RD-HGA16 TAAR1, Fluo-8 calcium fluorescence; scaled: DMSO 0%, maximal phenethylamine 100%. activation, % at 3 µM. 2,400 compounds, 82% hits. AID 651783;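 active = activation above a cutoff set at the run's mean compound activation plus 3 SD, cut at about 39% in these data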
Ga16 ag counter: nonselective agonism, TAAR1 counter-screen; AID 651787; CHO-Ga16 parental, Fluo-8 calcium fluorescence; normalized to maximal ATP response, DMSO zero; 2,400 compounds, 50% hits; shares compounds with TAAR1 agonist; activation, % at 3 µM;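 active = activation above the run cutoff, the mean activation over all tested wells plus 3 SD, cut at about 12% in these data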
TAAR1 desensitize: TAAR1 response desensitization, agonist counter-screen. shares compounds with TAAR1 agonist. CHO RD-HGA16 hTAAR1, Fluo-8 calcium, beta-PEA response inhibition. inhibition, % at 3 µM. 2,400 compounds, 46% hits. AID 651951;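 active = inhibition above the run cutoff, the mean inhibition of all test compounds plus 3 SD, cut at about 49% in these data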;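 also: beta-PEA stimulus applied at its EC80; loss of beta-PEA calcium signal after compound pretreatment read as receptor desensitization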
Ga16 antag count: nonselective Ga16 antagonist in TAAR1 agonist counter-screen; shares compounds with TAAR1 agonist; CHO-Ga16 ATP-induced calcium, Fluo-8 fluorescence; inhibition, % at 3 µM; 2,400 compounds, 39% hits; AID 651952;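 active = inhibition above the plate's mean compound inhibition plus 3 SD, computed per plate, cut at about 22% in these data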
Numbers stand for hits; - = inactive; . = no result given.

SMILES	TAAR1 agonist	GPR7 antag	TAAR1 antag	LANA-H2A inh	TRPN1 ag	TRPML3 agonist	TAAR1 ag conf	Ga16 ag counter	TAAR1 desensitize	Ga16 antag count
CCOC(=O)c1ccc(NC(=S)N2CCSC2c2ccc(OC)cc2)cc1 (centres undefined)	93	-	72	-	-	-	83	37	67	44
Cc1ccccc1CS(=O)(=O)Cc1ccc(C(=O)NCCc2ccccc2)o1	71.8	-	-	14.8	.	.	47.7	-	-	22.5
Cc1ccc(C(C)C)c(OCc2ccc(C(=O)N/N=C/c3ccc(O)c(O)c3)cc2)c1	-	-	-	-	-	-	.	.	.	.
Cc1[nH]c2ccccc2c1C(=O)CN1C(=O)NC(C)(c2ccc(Cl)cc2Cl)C1=O (centres undefined)	70.2	62.1	55.2	-	-	-	75.2	38.5	64.2	47.7
Cc1ccc(S(=O)(=O)N2CCN(C(=O)CSc3ccc(Cl)cc3)CC2)cc1	-	-	-	-	.	.	.	.	.	.
Clc1ccc(/C=N/Nc2ncnc3ccccc23)cc1Cl	44.6	-	-	-	-	-	-	13.1	-	-
Cc1ccc(NC(=O)CCN2C(=O)NC(C)(C)C2=O)cc1F	-	.	-	.	.	.	.	.	.	.
Fc1ccccc1/C=N/Nc1ncnc2ccccc12	-	-	-	-	-	-	.	.	.	.
O=[N+]([O-])c1ccn(-c2nc(-c3ccccc3)cc(C(F)(F)F)n2)n1	49.6	-	-	-	-	-	-	-	-	-
C[C@H]1CN([C@@H](C)CO)C(=O)CCCn2cc(nn2)CO[C@@H]1CN(C)C(=O)c1ccccc1	-	.	-	.	.	.	.	.	.	.
O=C(NCCc1cccc(F)c1)[C@@H]1CSC2c3ccccc3C(=O)N21 (some centres undefined)	54	-	-	-	-	-	77	-	-	-
N#Cc1c(NCCCO)nc(-c2ccccc2)c2c1CCCC2	-	-	-	-	-	-	.	.	.	.
Cc1nn(C(=O)CCC(=O)NCCc2ccccc2)c2ccccc12	.	-	.	.	.	.	.	-	.	-
COc1cc2nc(/C=C/c3ccc(N(C)C)cc3)sc2cc1SC	100.9	-	52.0	-	-	-	46.1	93.3	66.8	87.0
CC(C)c1ccc(/C=N/NC(=O)c2nnn(-c3nonc3N)c2CN2CCOCC2)cc1	60.5	-	-	-	.	.	89.7	54.1	-	-
CN1CCc2c(sc(/N=C/c3c[nH]c4ccccc34)c2C(N)=O)C1	-	-	-	-	-	-	.	.	.	.
Cc1cc(/C=N/Nc2nc(N3CCOCC3)nc(N3CCOCC3)n2)c(C)n1-c1ccccc1	-	-	-	-	-	-	.	.	.	.
CCCn1c(=O)c(C(=O)NNC(=O)c2ccccc2[N+](=O)[O-])c(O)c2ccccc21	-	-	-	-	.	.	.	.	.	.
Cc1ccc(C)c(C(O)c2ncc(-c3cccc(C(F)(F)F)c3)[nH]2)c1 (centres undefined)	66.3	.	65.7	.	.	.	58.1	45.4	-	33.1
CC(C)c1c(C(=O)N/N=C/c2ccc(C(F)(F)F)cc2)nnn1-c1nonc1N	149.7	-	79.2	-	.	.	120.0	89.2	80.4	39.5
N#Cc1nc(-c2ccco2)oc1N1CCc2ccccc2C1	72.7	-	-	-	-	-	45.3	-	-	-
CC(C)C[C@@H](CN)NC(=O)c1nc[nH]c1C(=O)N[C@@H](C)C(=O)CNC[C@H](C)NC(=O)c1nc[nH]c1C(=O)N[C@@H](CC(=O)O)C(=O)O	-	.	-	.	.	.	.	.	.	.
COc1ccc(C(=O)NNC(=S)NC(=O)c2cc(-c3ccccc3)nc3ccccc23)cc1	128.0	-	87.9	-	21.9	-	122.3	93.7	94.6	73.1
CCC1CN(C(=O)N2CCC(C(=O)NCc3ccccc3C)CC2)c2ccccc2O1 (centres undefined)	-	-	-	-	.	.	.	.	.	.
NC(Cc1ccc(F)cc1)c1csc(Nc2nccc(C(F)(F)F)n2)n1 (centres undefined)	72.5	.	-	.	.	.	86.4	54.1	55.9	54.9
COC(=O)[C@]12C[C@H](CC(=O)N3CCN(C(=O)C4CC4)CC3)C(=O)N(Cc3ccccc3)C1=C[C@H](C1CCCC1)O[C@@H]2C	-	.	-	.	.	.	.	.	.	.
Cc1c(C=NNc2ccccc2)[nH]c(=O)[nH]c1=O	58	.	-	.	.	.	72	-	-	-
Nc1nonc1-n1nnc(C(=O)N/N=C\c2cccc(Cl)c2)c1CN1CCOCC1	-	-	-	-	.	.	.	.	.	.
COc1ccc(Cl)cc1S(=O)(=O)NCc1ccncc1	-	-	-	-	.	.	.	.	.	.
Nc1sc2c(c1C(=O)c1ccccc1)CCCC2	-	-	-	-	-	-	.	.	.	.
